Marks after values point to notes of the source that are not given here.
Columns and labels:
Assay type in all cases: cell-based
Bacillus subtilis = test: MIC by tube dilution method; details: observed, B. subtilis, 37 °C 24 h
How it was run: (§1)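 Test compound is diluted in double strength nutrient broth (I.P.) by tube dilution, with ciprofloxacin as reference. Samples incubated at 37 °C for 24 h. MIC is the lowest concentration inhibiting microbial growth, transformed into pMIC for analysis.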

Staphylococcus aureus = test: MIC by tube dilution method; details: observed, S. aureus, 37 °C 24 h
[1] = system: S. aureus, B. subtilis and E. coli; test: Average antibacterial activity; details: average antibacterial activity (pMICsa + pMICbs + pMICec)/3
Escherichia coli = test: MIC by tube dilution method; details: observed, E. coli, 37 °C 24 h
How it was run: as §1

Feline Herpes virus = test: organism not typed; details: CRFK, read-out: EC50 Feline Corona Virus
HEL cells = test: Cytotoxicity in uninfected cell cultures; details: microscopically detectable alteration of cell morphology
How it was run: (§2)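 Uninfected cell cultures are exposed to serial dilutions of test compound in parallel with the virus cytopathicity assays. Cells are examined microscopically. Minimum cytotoxic concentration is the lowest concentration causing a microscopically detectable alteration of normal cell morphology.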

[2] = system: S. aureus, B. subtilis, E. coli, C. albicans and A. niger; test: Average antimicrobial activity; details: mean of five pMIC values
Candida albicans = test: MIC by tube dilution method; details: observed, C. albicans, 37 °C 48 h
Aspergillus niger = test: MIC by tube dilution method; details: observed, A. niger, 25 °C 7 d
Reovirus-1 = test: organism not typed; details: Vero, read-out: EC50 Reovirus-1
Para-influenza-3 virus = test: organism not typed; details: Vero, read-out: EC50 Para-influenza-3 virus
C. albicans and A. niger = test: Average antifungal activity; details: average antifungal activity (pMICca + pMICan)/2
HeLa cells = test: Cytotoxicity in uninfected cell cultures; details: cell morphology
How it was run: as §2

Vero cells = test: Cytotoxicity in uninfected cell cultures; details: cell morphology
How it was run: as §2

Row | SMILES | pMICbs (Bacillus subtilis) | pMICsa (Staphylococcus aureus) | pMICab [1] | pMICec (Escherichia coli) | EC50 (Feline Herpes virus) | Minimum cytotoxic concentration (HEL cells) | pMICam [2] | pMICca (Candida albicans) | pMICan (Aspergillus niger) | EC50 (Reovirus-1) | EC50 (Para-influenza-3 virus) | pMICaf (C. albicans and A. niger) | Cytotoxicity Minimum cytotoxic concentration (HeLa cells) | Minimum cytotoxic concentration (Vero cells)
1 | O=C(O)c1cn(C2CC2)c2cc(N3CCNCC3)c(F)cc2c1=O [Ciprofloxacin, ciprofloxacin, reference compound] | 2.61* | 2.61* | 2.61 | 2.61* |  |  |  |  |  |  |  |  |  | 
2 | Nc1ccccc1C(=O)n1c(-c2ccc(S(=O)(=O)O)cc2)nc2ccccc21 [Compound 1] | 2.03 | 1.80 | 2.08 | 2.40 | > 4 µg/mL | >100 µg/mL | 1.89 | 1.70 | 1.50 | > 4 µg/mL | > 4 µg/mL | 1.60 | ≥20 µg/mL | 
3 | O=C(c1ccccc1)n1c(-c2ccc(S(=O)(=O)O)cc2)nc2ccccc21 [Compound 2] | 2.12 | 2.08 | 2.11 | 2.12 | > 100 µg/mL | >100 µg/mL | 1.92 | 1.78 | 1.48 | > 100 µg/mL | > 100 µg/mL | 1.63 | >100 µg/mL | >100 µg/mL
4 | Nc1ccc(C(=O)n2c(-c3ccc(S(=O)(=O)O)cc3)nc3ccccc32)cc1 [Compound 3] | 1.80 | 2.10 | 2.00 | 2.10 | > 100 µg/mL | >100 µg/mL | 1.74 | 1.20 | 1.50 | > 100 µg/mL | > 100 µg/mL | 1.35 | >100 µg/mL | >100 µg/mL
5 | O=C(c1ccccc1Cl)n1c(-c2ccc(S(=O)(=O)O)cc2)nc2ccccc21 [Compound 4] | 1.82 | 2.09 | 2.11 | 2.42 | > 100 µg/mL | >100 µg/mL | 1.81 | 1.52 | 1.22 | > 100 µg/mL | > 100 µg/mL | 1.37 | >100 µg/mL | >100 µg/mL
6 | O=C(c1ccc(Cl)cc1)n1c(-c2ccc(S(=O)(=O)O)cc2)nc2ccccc21 [Compound 5] | 2.13 | 2.12 | 2.22 | 2.42 | > 100 µg/mL | >100 µg/mL | 1.88 | 1.52 | 1.22 | > 100 µg/mL | > 100 µg/mL | 1.37 | >100 µg/mL | >100 µg/mL
7 | O=C(c1cccc(O)c1)n1c(-c2ccc(S(=O)(=O)O)cc2)nc2ccccc21 [Compound 6] | 2.15 | 2.10 | 2.22 | 2.40 | > 100 µg/mL | >100 µg/mL | 1.87 | 1.50 | 1.20 | > 100 µg/mL | > 100 µg/mL | 1.35 | >100 µg/mL | >100 µg/mL
8 | O=C(c1ccc(O)cc1O)n1c(-c2ccc(S(=O)(=O)O)cc2)nc2ccccc21 [Compound 7] | 2.42 | 2.12 | 2.32 | 2.42 | > 100 µg/mL | 100 µg/mL | 1.94 | 1.52 | 1.22 | > 100 µg/mL | > 100 µg/mL | 1.37 | >100 µg/mL | >100 µg/mL
9 | COc1ccc(C(=O)n2c(-c3ccc(S(=O)(=O)O)cc3)nc3ccccc32)cc1 [Compound 8] | 2.12 | 2.12 | 2.12 | 2.12 | > 100 µg/mL | >100 µg/mL | 1.82 | 1.51 | 1.21 | > 100 µg/mL | > 100 µg/mL | 1.36 | >100 µg/mL | >100 µg/mL
10 | O=C(c1ccc([N+](=O)[O-])cc1)n1c(-c2ccc(S(=O)(=O)O)cc2)nc2ccccc21 [Compound 9, 4-[1-(4-Nitrobenzoyl)-1H-benzoimidazol-2-yl]-benzenesulfonic acid] | 2.43 | 2.43 | 2.43 | 2.43 | > 100 µg/mL | >100 µg/mL | 2.19 | 2.13 | 1.53 | > 100 µg/mL | > 100 µg/mL | 1.83 | >100 µg/mL | >100 µg/mL
11 | C/C=C/C(=O)n1c(-c2ccc(S(=O)(=O)O)cc2)nc2ccccc21 [Compound 12] | 1.85 | 1.85 | 1.85 | 1.85 | > 100 µg/mL | >100 µg/mL | 1.57 | 1.44 | 0.84 | > 100 µg/mL | > 100 µg/mL | 1.14 | >100 µg/mL | >100 µg/mL
12 | C=CC(=O)n1c(-c2ccc(S(=O)(=O)O)cc2)nc2ccccc21 [Compound 13] | 2.02 | 1.72 | 2.02 | 2.32 | > 20 µg/mL | 100 µg/mL | 1.72 | 1.42 | 1.12 | > 100 µg/mL | > 100 µg/mL | 1.27 | >100 µg/mL | >100 µg/mL
13 | C=C(C)C(=O)n1c(-c2ccc(S(=O)(=O)O)cc2)nc2ccccc21 [Compound 14] | 1.74 | 1.74 | 1.84 | 2.04 | > 100 µg/mL | >100 µg/mL | 1.62 | 1.44 | 1.14 | > 100 µg/mL | > 100 µg/mL | 1.29 | >100 µg/mL | >100 µg/mL
14 | O=C(c1cccnc1)n1c(-c2ccc(S(=O)(=O)O)cc2)nc2ccccc21 [Compound 15] | 2.13 | 2.13 | 2.22 | 2.39 | > 100 µg/mL | >100 µg/mL | 1.98 | 1.75 | 1.48 | > 100 µg/mL | > 100 µg/mL | 1.62 | >100 µg/mL | >100 µg/mL
15 | O=C(c1ccccc1O)n1c(-c2ccc(S(=O)(=O)O)cc2)nc2ccccc21 [Compound 16] | 2.10 | 2.10 | 2.15 | 2.26 | > 100 µg/mL | >100 µg/mL | 1.89 | 1.50 | 1.50 | > 100 µg/mL | > 100 µg/mL | 1.50 | >100 µg/mL | >100 µg/mL
16 | CCCCCCCC/C=C/CCCCCCCC(=O)n1c(-c2ccc(S(=O)(=O)O)cc2)nc2ccccc21 [Compound 18, 4-(1-octadec-9-enoyl-1H-benzoimidazol-2-yl)-benzenesulfonic acid] | 2.24 | 2.24 | 2.11 | 1.85 | > 100 µg/mL | >100 µg/mL | 1.98 | 1.94 | 1.63 | > 100 µg/mL | > 100 µg/mL | 1.79 | >100 µg/mL | >100 µg/mL
17 | OC(Cn1cncn1)(Cn1cncn1)c1ccc(F)cc1F [Fluconazole, fluconazole, reference compound] |  |  |  |  |  |  |  | 2.64** | 2.64** |  |  | 2.64 |  | 

Source: article PMC7115694 (European Journal of Medicinal Chemistry, 2010)
